Among the data in ChEMBL document CHEMBL1145431, “Improved anti-osteoporosis potency and reduced endometrial membrane hyperplasia during hormone replacement therapy with estrogen-RGD peptide conjugates” (2007) are Activity values, retold here.

Where a SMILES comes first, the peptide text is derived from it. The star is where a group is joined. X1 = C[C@]12CC[C@@H]3c4ccc(OCC(=O)*)cc4CC[C@H]3[C@@H]1CCC2O

Test [1] relates to Mus musculus. In words: Effect on dry weight of femurs in mouse at 0.1103 mmol/kg, po. In kind it is functional, Femur. The essentials:
(§1)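 Female Kuiming mice (7 weeks old, 30.7 ± 3.1 g) under abdominal OVX, sham group abdominorotomy only. From day 5 after surgery, dosed orally once daily for 4 weeks at 110.3 × 10-3 mmol/kg in 0.5% CMC (0.2 mL), vehicle group CMC alone. Blood drawn retro-orbitally, then left femur and organs removed under pentobarbital (40.0 mg/kg, i.p.).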

Test [2] relates to Mus musculus. In words: Effect on lenght of femur in mouse at 0.110 mmol/kg, po. In kind it is functional. The essentials:
as §1

Test [3] relates to Mus musculus. Description: Effect on serum phosphorous Concentration in mouse at 0.110 mmol/kg, po. In kind it is functional. The essentials:
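Oral OVX Kuiming mouse model, dosed daily for 4 weeks at 110.3 × 10-3 mmol/kg in 0.5% CMC. Retro-orbital blood stood 30 min at room temperature and was spun at 3000 g for 20 min. Serum kept at -20 °C. Calcium read by o-methylphenolphthalein complexone, phosphorus by molybdenum blue, ALP by activity on disodium phenylphosphate substrate.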

Test [4] relates to Mus musculus. In words: Increase in body weight in ovariectomized mouse at 0.1103 mmol/kg, ip once daily for 4 weeks. The test is classed as functional. The essentials:
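Female Kuiming mice (30.7 ± 3.1 g) underwent abdominal OVX; the sham group had abdominorotomy only. From day 5 after surgery, i.p. dosing once daily for 4 weeks at 110.3 × 10-3 mmol/kg in aqueous 0.5% CMC. Body weight was recorded on the day of the last administration.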

Test [5] relates to Mus musculus. In words: Effect on serum phosphorus level in ovariectomized mouse at 0.1103 mmol/kg, ip once daily for 4 weeks. The test is classed as functional. The essentials:
(§2)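 OVX Kuiming mice dosed i.p. daily for 4 weeks in 0.5% CMC. Blood taken retro-orbitally on the day after the last dose, stood 30 min, spun at 3000 g for 20 min, serum stored at -20 °C. Calcium by o-methylphenolphthalein complexone, phosphorus by molybdenum blue, ALP by activity with disodium phenylphosphate substrate.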

The test system of test [6] is Mus musculus. In words: Effect on dry weight of femurs in ovariectomized mouse at 0.1103 mmol/kg, ip once daily for 4 weeks. The test is classed as functional, Femur. The essentials: (§3)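 Female Kuiming mice (7 weeks, 30.7 ± 3.1 g) ovariectomized, sham group abdominorotomy. From day 5, i.p. once daily for 4 weeks at 110.3 × 10-3 mmol/kg in 0.5% CMC. Left femur cleaned, length measured, defatted in chloroform-methanol (2:1, 2 × 3 h), dried 120 °C 6 h for dry weight, ashed 800 °C 8 h. Mineral content = ash/dry weight. Ash dissolved in 6 N HCl and diluted. Ca by o-methylphenolphthalein complexone, P by molybdenum blue. Lungs and livers weighed directly.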

The test system of test [7] is Mus musculus. In words: Effect on femur ash weight in ovariectomized mouse at 0.1103 mmol/kg, ip once daily for 4 weeks. In kind it is functional. The essentials:
as §3

The subject of test [8] is Mus musculus. Description: Effect on calcium level in ovariectomized mouse at 0.1103 mmol/kg, ip once daily for 4 weeks. In kind it is functional. The essentials: as §3
Test [9] has as its system Mus musculus. In words: Effect on phosphorus level in ovariectomized mouse at 0.1103 mmol/kg, ip once daily for 4 weeks. The test is classed as functional. The essentials:
as §3

Test [10] concerns Mus musculus. In words: Effect on spleen weight in ovariectomized mouse at 0.1103 mmol/kg, ip once daily for 4 weeks. The test is classed as functional. The essentials:
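Female Kuiming mice (7 weeks old, 30.7 ± 3.1 g), abdominal OVX under pentobarbital (40.0 mg/kg i.p.). From day 5 after surgery, i.p. injection once daily for 4 weeks, compound in aqueous 0.5% CMC prepared just before use. The day after the last dose, mice were anesthetized and killed, and lungs, livers, spleens and uteri were removed and weighed directly. n = 12, ANOVA, p < 0.05.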

In test [11] the test system is Mus musculus. In words: Effect on liver weight in ovariectomized mouse at 0.110 mmol/kg, ip once daily for 4 weeks. In kind it is functional. The essentials:
as §3

Test [12] has as its system Mus musculus. In words: Effect on dry weight of femur in recipient mouse at 0.011 mmol/kg, ip. The test is classed as functional. The essentials: (§4)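 Dose-response in OVX Kuiming mice, i.p. daily for 4 weeks in 0.5% CMC at 11.03, 55.15 or 110.3 × 10-3 mmol/kg. Left femur: length, then defatting, drying at 120 °C for 6 h (dry weight), ashing at 800 °C for 8 h. Ash/dry ratio gives mineral content. Ash Ca and P measured colorimetrically. Liver, lung and spleen weighed directly. n = 12, ANOVA.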

Test [13] concerns Mus musculus. In words: Effect on femur ash weight in recipient mouse at 0.055 mmol/kg, ip. The test is classed as functional. The essentials: as §4
Test [14] concerns Mus musculus. Description: Effect on liver weight in mouse at 0.055 mmol/kg, ip. In kind it is functional. The essentials:
as §4

Test [15] relates to Mus musculus. Description: Effect on liver weight in mouse at 0.011 mmol/kg, ip. In kind it is functional. The essentials:
as §4

The subject of test [16] is Mus musculus. Description: Effect on serum calcium level in mouse at 0.1103 mmol/kg, ip. In kind it is functional. The essentials: as §2
In test [17] the test system is Mus musculus. In words: Effect on phosphorous level in mouse femur at 0.011 mmol/kg, ip. The test is classed as functional. Conditions: in the assay text read “0.11 mmol/kg” for “0.011 mmol/kg”. The essentials:
as §4

Turning to `CC(C)[C@H](NC(=O)[C@H](CC(=O)O)NC(=O)CNC(=O)[C@H](CCCNC(=N)N)NC(=O)COc1ccc2c(c1)CC[C@@H]1[C@@H]2CC[C@]2(C)C(O)CC[C@@H]12)C(=O)O` (some centres undefined) (X1-RGDV-OH), the Activity is 68.4 mg in the test with Mus musculus [1]; 1.614 cm in the test on Mus musculus [2]; 1.61 mmol/L in the test on Mus musculus [3]; 35.2 g in the test with Mus musculus [4]; 1.6 mmol/L in the test with Mus musculus [5]; 63.7 mg with Mus musculus [6]. In addition, the Activity amounted to 40 mg in the test with Mus musculus [7]; 58.35% with Mus musculus [8]; 24.991% in the test with Mus musculus [9]; 132 mg with Mus musculus [10]; 1.363 g in the test with Mus musculus [11]; 50.9 mg in the test with Mus musculus [12]. Besides, the Activity with Mus musculus [13] is 32.3 mg; in the test on Mus musculus [14], 1.462 g; with Mus musculus [15], 1.48 g; with Mus musculus [16], 2.005 mmol/L.
As for `C[C@]12CC[C@@H]3c4ccc(OCC(=O)N[C@@H](CCCNC(=N)N)C(=O)NCC(=O)N[C@@H](CC(=O)O)C(=O)N[C@@H](CO)C(=O)O)cc4CC[C@H]3[C@@H]1CCC2O` (some centres undefined) (X1-RGDS-OH), the Activity with Mus musculus [1] was 68.6 mg; in the test with Mus musculus [2] it was 1.635 cm; with Mus musculus [3], 1.6 mmol/L; in the test on Mus musculus [4] it was 35.2 g; in the test on Mus musculus [5] it was 1.599 mmol/L; with Mus musculus [6] it was 63.4 mg. Moreover, the Activity with Mus musculus [7] is 37 mg; in the test with Mus musculus [8], 54.885%; in the test with Mus musculus [9], 24.949%; with Mus musculus [10] it was 124 mg; in the test on Mus musculus [11], 1.377 g; with Mus musculus [12], 48.8 mg. Moreover, the Activity with Mus musculus [13] was found to be 31.6 mg; with Mus musculus [14], 1.397 g; in the test with Mus musculus [15] it was 1.42 g; in the test on Mus musculus [16], 2.014 mmol/L.
`C[C@]12CC[C@@H]3c4ccc(OCC(=O)N[C@@H](CCCNC(=N)N)C(=O)NCC(=O)N[C@@H](CC(=O)O)C(=O)N[C@@H](Cc5ccccc5)C(=O)O)cc4CC[C@H]3[C@@H]1CCC2O` (some centres undefined) (X1-RGDF-OH): the Activity stood at 63.1 mg with Mus musculus [1]; 1.626 cm with Mus musculus [2]; 1.6 mmol/L with Mus musculus [3]; 33.1 g with Mus musculus [4]; 1.605 mmol/L in the test with Mus musculus [5]; 64.2 mg with Mus musculus [6]. Further, the Activity was 35.8 mg in the test on Mus musculus [7]; 56.69% with Mus musculus [8]; 25.46% in the test on Mus musculus [9]; 131 mg with Mus musculus [10]; 1.395 g in the test with Mus musculus [11]; 46.9 mg with Mus musculus [12]. In addition, the Activity was determined as 31.6 mg in the test with Mus musculus [13]; 25.46% in the test with Mus musculus [17]; 1.407 g in the test on Mus musculus [14]; 1.57 g with Mus musculus [15]; 2.015 mmol/L in the test with Mus musculus [16].
